Measured values published in ChEMBL document CHEMBL5038582, “Adamantyl Isothiocyanates as Mutant p53 Rescuing Agents and Their Structure-Activity Relationships” (J Med Chem, 2021).
Activity calls are given as the source filed them. The rule behind the calls is not given here.

Experiments:
[1] = tested on: MDA-MB-231; assay: Antiproliferative activity against human MDA-MB-231 cells expressing p53 R280K mutant assessed as inhibition of cell growth at 10 to 50 uM incubated for 24 to 72 hrs by WST-1 assay; format: functional, cell-based; conditions: dose 10-50 µM, time 24-72 hrs
Summary of the method: (§1)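 WST-1 proliferation assay. Compound diluted in DMSO so that 10 μl of stock in 1 ml of cells (40,000 cells/ml) gives the test concentration at 1% DMSO. Cells plated at 4,000/well in duplicate and incubated at 37 °C for 24 h or 72 h. Result given as % of the 1% DMSO control.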

[2] = Octanol-water partition coefficient, logP of the compound by HPLC-MS analysis; format: physicochemical; conditions: for logP: 18 h
Summary of the method: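 Compound (10 µL of 10 mM DMSO stock) added to 0.5 mL octanol plus 0.5 mL sodium phosphate buffer pH 7.4. Stirred 18 h, centrifuged 2 h at 3600 rpm. Concentration in each phase measured by LC-MS on a C18 column.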

[3] = tested on: MCF7; assay: Upregulation of p53 expression in human MCF7 cells at 6 to 12 uM measured after 24 hrs by immunoblot analysis; format: functional, cell-based; conditions: dose 6-12 µM
Summary of the method: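 Cells treated with DMSO or compound at 6 or 12 µM for 24 h and lysed. 50 µg MCF-7 lysate resolved by SDS-PAGE and probed with p53 DO-1 antibody. Reprobed with anti-GAPDH as loading control. Run in triplicate.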

[4] = tested on: MCF7; assay: Antiproliferative activity against human MCF7 cells expressing WT p53 assessed as inhibition of cell growth at 10 to 50 uM incubated for 24 to 72 hrs by WST-1 assay; format: functional, cell-based; conditions: dose 10-50 µM, time 24-72 hrs; summary of the method: as §1
[5] = tested on: MDA-MB-468; assay: Induction of apoptosis in human MDA-MB-468 cells expressing p53 R273H mutant assessed as decrease in level of uncleaved caspase 3 level at 6 to 12 uM measured after 24 hrs by western blotting analysis; format: functional, cell-based; conditions: dose 6-12 µM
Summary of the method: (§2)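 Cells treated with DMSO or compound at 6 or 12 µM for 24 h, then lysed in Tris-Cl pH 8.0/NaCl/glycerol/NP-40/EDTA buffer with protease inhibitors. 100 µg lysate resolved on 4-12% SDS-PAGE and blotted to PVDF. Probed with anti-PARP or anti-caspase 3, then HRP secondary and ECL. GAPDH reprobe as control.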

[6] = tested on: MDA-MB-231; assay: Induction of apoptosis in human MDA-MB-231 cells expressing p53 R280K mutant assessed as decrease in level of uncleaved caspase 3 level at 6 to 12 uM measured after 24 hrs by western blotting analysis; format: functional, cell-based; conditions: dose 6-12 µM; summary of the method: as §2
[7] = tested on: MDA-MB-231; assay: Induction of apoptosis in human MDA-MB-231 cells expressing p53 R280K mutant assessed as increase in level of cleaved PARP1 level at 6 to 12 uM measured after 24 hrs by western blotting analysis; format: functional, cell-based; conditions: dose 6-12 µM; summary of the method: as §2
[8] = tested on: MDA-MB-231; assay: Downregulation of p53 R280K mutant expression in human MDA-MB-231 cells at 6 to 12 uM measured after 24 hrs by immunoblot analysis; conditions: dose 6-12 µM
[9] = tested on: MCF7; assay: Induction of apoptosis in human MCF7 cells expressing wild type p53 assessed as increase in cleaved PARP1 level at 6 to 12 uM measured after 24 hrs by western blotting analysis; format: functional, cell-based; conditions: dose 6-12 µM; summary of the method: as §2
[10] = tested on: MDA-MB-468; assay: Induction of apoptosis in human MDA-MB-468 cells expressing p53 R273H mutant assessed as increase in level of cleaved PARP1 level at 6 to 12 uM measured after 24 hrs by western blotting analysis; format: functional, cell-based; conditions: dose 6-12 µM; summary of the method: as §2
[11] = tested on: MDA-MB-468; assay: Downregulation of p53 R273H mutant expression in human MDA-MB-468 cells at 6 to 12 uM measured after 24 hrs by immunoblot analysis; format: functional, cell-based; conditions: dose 6-12 µM
Summary of the method: (§3)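 24 h exposure to 6 or 12 μM, DMSO control. Lysis in Tris pH 8.0/NaCl/glycerol/NP-40/EDTA buffer with protease inhibitors. 20 µg (MDA-MB-231, MDA-MB-468) or 50 µg (MCF-7) of lysate run on 4-12% SDS-PAGE. Blot probed with p53 DO-1, GAPDH used for reprobe/loading. Triplicate experiments.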

[12] = tested on: MCF7; assay: Induction of apoptosis in human MCF7 cells expressing wild type p53 assessed as decrease in level of uncleaved PARP1 level at 6 to 12 uM measured after 24 hrs by western blotting analysis; format: functional, cell-based; conditions: dose 6-12 µM; summary of the method: as §2
[13] = tested on: MCF7; assay: Downregulation of p53 expression in human MCF7 cells at 6 to 12 uM measured after 24 hrs by immunoblot analysis; format: functional, cell-based; conditions: dose 6-12 µM; summary of the method: as §3
[14] = tested on: MCF7; assay: Induction of apoptosis in human MCF-7 cells expressing wild type p53 assessed increase in number of Annexin-V stained cells at 6 to 12 uM incubated for 24 hrs by AnnexinV-FITC and PI staining based flow cytometry; format: functional, cell-based; conditions: dose 6-12 µM
Summary of the method: (§4)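 24 h treatment, DMSO control. Cells scraped, washed in PBS, then given fluorochrome-conjugated Annexin V for 15 min at RT in the dark, followed by PI (0.1 µg/ml) in binding buffer. Read by flow cytometry on LSRFortessa. Annexin V-positive cells expressed relative to the DMSO control.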

[15] = tested on: MDA-MB-231; assay: Antiproliferative activity against human MDA-MB-231 cells expressing p53 R280K mutant assessed as inhibition of cell growth at 24 to 48 uM incubated for 72 hrs by WST-1 assay; format: functional; conditions: dose 24-48 µM; summary of the method: as §1
[16] = tested on: MDA-MB-231; assay: Antiproliferative activity against human MDA-MB-231 cells expressing p53 R280K mutant assessed as inhibition of cell growth incubated for 24 hrs by WST-1 assay; format: functional, cell-based; conditions: MDA-MB-231, 24 h
Summary of the method: (§5)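 WST-1 proliferation assay. Compound diluted in DMSO and added to cells at 1% DMSO final. 4,000 cells/well in duplicate; DMSO-only wells as control, cell-free medium wells for background.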

[17] = tested on: MDA-MB-468; assay: Induction of apoptosis in human MDA-MB-468 cells expressing p53 R273H mutant assessed fold increase in number of Annexin-V stained cells at 6 to 12 uM incubated for 24 hrs by AnnexinV-FITC and PI staining based flow cytometry relative to control; format: functional; conditions: dose 6-12 µM; summary of the method: as §4
[18] = tested on: MDA-MB-231; assay: Antiproliferative activity against human MDA-MB-231cells expressing p53 R280K mutant assessed as inhibition of cell growth at 10 to 50 uM incubated for 24 hrs by WST-1 assay; format: functional, cell-based; conditions: dose 10-50 µM; summary of the method: as §1
[19] = tested on: MDA-MB-231; assay: Induction of apoptosis in human MDA-MB-231 cells expressing p53 R280K mutant assessed fold increase in number of Annexin-V stained cells at 6 to 12 uM incubated for 24 hrs by AnnexinV-FITC and PI staining based flow cytometry relative to control; format: functional; conditions: dose 6-12 µM; summary of the method: as §4
[20] = tested on: MDA-MB-231; assay: Antiproliferative activity against human MDA-MB-231 cells expressing p53 R280K mutant assessed as inhibition of cell growth incubated for 72 hrs by WST-1 assay; format: functional, cell-based; conditions: MDA-MB-231, 72 h; summary of the method: as §5
[21] = tested on: MDA-MB-468; assay: Antiproliferative activity against human MDA-MB-468 cells expressing p53 R273H mutant assessed as inhibition of cell growth at 10 to 50 uM incubated for 24 to 72 hrs by WST-1 assay; format: functional, cell-based; conditions: dose 10-50 µM, time 24-72 hrs; summary of the method: as §1
[22] = tested on: MDA-MB-231; assay: Induction of apoptosis in human MDA-MB-231 cells expressing p53 R280K mutant assessed increase in number of Annexin-V stained cells at 6 to 12 uM incubated for 24 hrs by AnnexinV-FITC and PI staining based flow cytometry; format: functional, cell-based; conditions: dose 6-12 µM; summary of the method: as §4
[23] = tested on: MDA-MB-468; assay: Induction of apoptosis in human MDA-MB-468 cells expressing p53 R273H mutant assessed increase in number of Annexin-V stained cells at 6 to 12 uM incubated for 24 hrs by AnnexinV-FITC and PI staining based flow cytometry; format: functional, cell-based; conditions: dose 6-12 µM; summary of the method: as §4

CC(C)(COC12CC3CC(CC(C3)C1)C2)N=C=S
Activity [1]: inactive

CC12CC3CC(C)(C1)CC(N=C=S)(C3)C2
Activity [1]: inactive

S=C=NCCOC12CC3CC(CC(C3)C1)C2
Activity [1]: inactive | logP at 18 h [2]: 3.73

S=C=NCCc1ccccc1
Activity [1]: Active | Activity [3]: Active | Activity [4]: Active | Activity [5]: Active | Activity [6]: Active | Activity [7]: Active | p53 R280K downregulation (active/not active) [8]: Active | Activity [9]: Active | Activity [10]: Active | inhibition [11]: Active | Activity [12]: Active

S=C=NCC12CC3CC(CC(C3)C1)C2
inhibition [13]: inactive | Activity [14]: inactive | inhibition (INH) [15]: 50% | IC50 [16]: 24 µM | Activity [4]: Active | fold change (FC) [17]: 2 | p53 R280K downregulation (active/not active) [8]: Active | Activity [18]: Dose-Dependent Effect | fold change (FC) [19]: 2 | inhibition [11]: Active

CCCC(CN=C=S)C1C2CC3CC(C2)CC1C3 (stereo not drawn)
Activity [1]: inactive | logP [2]: 6.77

S=C=NCCC12CC3CC(CC(C3)C1)C2
inhibition [13]: inactive | Activity [14]: inactive | IC50 [16]: 24 µM | Activity [4]: inactive | fold change (FC) [17]: 2 | p53 R280K downregulation (active/not active) [8]: Active | Activity [18]: Dose-Dependent Effect | IC50 [20]: 12 µM | fold change (FC) [19]: 2 | inhibition [11]: Active

C1C2CC3CC1CC(C2)C3
Activity [1]: inactive | Activity [4]: inactive | Activity [21]: inactive

CC(N=C=S)C12CC3CC(CC(C3)C1)C2 (stereo not drawn)
Activity [1]: inactive

S=C=Nc1ccc(C23CC4CC(CC(C4)C2)C3)cc1
Activity [18]: Dose-Dependent Effect | logP [2]: 6.34

S=C=NC1C2CC3CC(C2)CC1C3 (stereo not drawn)
Activity [1]: inactive

O=C1CNC(=S)N1CCC12CC3CC(CC(C3)C1)C2
Activity [22]: inactive | Activity [1]: inactive | inhibition [13]: inactive | Activity [14]: inactive | Activity [4]: inactive | Activity [23]: inactive | Activity [21]: inactive | p53 R280K downregulation (active/not active) [8]: inactive | logP at 18 h [2]: 3.73 | inhibition [11]: inactive

O=C(CC12CC3CC(CC(C3)C1)C2)N=C=S
Activity [1]: inactive | logP [2]: 3.73

S=C=NC12CC3CC(CC(C3)C1)C2
Activity [22]: inactive | Activity [1]: inactive | inhibition [13]: inactive | Activity [14]: inactive | Activity [23]: inactive | p53 R280K downregulation (active/not active) [8]: inactive | inhibition [11]: inactive
